Tests used:
Micrococcus luteus = experiment: Antibacterial activity against Micrococcus luteus at 50 uL/well by well diffusion assay; type: functional
Summary of the method: (§1)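 Bauer-type diffusion assay. Test compounds were at 2% in DMSO. The read-out was the diameter (mm) of the inhibition zone, with chloramphenicol as the reference agent.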

Serratia marcescens = experiment: Antibacterial activity against Serratia marcescens at 200 ug/disc by disc diffusion assay
Bacillus cereus = experiment: Antibacterial activity against Bacillus cereus at 200 ug/disc by disc diffusion assay
Geotrichum candidum = experiment: Antifungal activity against Geotrichum candidum at 2% by disc diffusion assay
Aspergillus niger = experiment: Antifungal activity against Aspergillus niger at 2% by disc diffusion assay
Aspergillus flavus = experiment: Antifungal activity against Aspergillus flavus at 2% by disc diffusion assay
Pseudomonas aeruginosa = experiment: Antibacterial activity against Pseudomonas aeruginosa at 200 ug/disc by disc diffusion assay
[1] = tested on: Scopulariopsis brevicaulis; experiment: Antifungal activity against Scopulariopsis brevicaulis at 2% by disc diffusion assay
Escherichia coli = experiment: Antibacterial activity against Escherichia coli at 50 uL/well by well diffusion assay; type: functional; summary of the method: as §1
Candida albicans = experiment: Antifungal activity against Candida albicans at 200 ug/disc by disc diffusion assay
Staphylococcus aureus = experiment: Antibacterial activity against Staphylococcus aureus at 200 ug/disc by disc diffusion assay
Fusarium oxysporum = experiment: Antifungal activity against Fusarium oxysporum at 2% by disc diffusion assay
Trichophyton rubrum = experiment: Antifungal activity against Trichophyton rubrum at 50 uL/well by well diffusion assay; type: functional
Summary of the method: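 Agar discs (10 mm) carrying spores and hyphae were shaken in sterile distilled water. 1 mL of the spore suspension was plated and mixed with 15 mL molten SDA, then left to set. Compounds were at 2% in DMSO, applied per Bauer's diffusion method. The read-out was the inhibition zone (mm).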

Compound	diameter of the inhibition zone (DIZ) (Micrococcus luteus) [mm]	diameter of the inhibition zone (DIZ) (Serratia marcescens) [mm]	diameter of the inhibition zone (DIZ) (Bacillus cereus) [mm]	diameter of the inhibition zone (DIZ) (Geotrichum candidum) [mm]	diameter of the inhibition zone (DIZ) (Aspergillus niger) [mm]	diameter of the inhibition zone (DIZ) (Aspergillus flavus) [mm]	diameter of the inhibition zone (DIZ) (Pseudomonas aeruginosa) [mm]	diameter of the inhibition zone (DIZ) [1] [mm]	diameter of the inhibition zone (DIZ) (Escherichia coli) [mm]	diameter of the inhibition zone (DIZ) (Candida albicans) [mm]	diameter of the inhibition zone (DIZ) (Staphylococcus aureus) [mm]	diameter of the inhibition zone (DIZ) (Fusarium oxysporum) [mm]	diameter of the inhibition zone (DIZ) (Trichophyton rubrum) [mm]
NC(=O)c1sc2c(c1N)c1c(c3nncn32)CCCC1	0	0	10	0	0	0	0	0	0	0	8	0	0
CC(=O)CSc1c(C#N)c2c(c3nncn13)CCCC2	12	12	12	0	0	0	0	0	8	0	10	0	0
CC(=O)c1sc2c(c1N)c1c(c3nncn32)CCCC1	0	0	0	0	0	0	0	0	0	0	0	0	0
N#Cc1c2c(c3nncn3c1SCC(=O)c1ccccc1)CCCC2	14	0	14	8	16	20	0	10	10	11	0	11	0
Nc1c(C(=O)c2ccccc2)sc2c1c1c(c3nncn32)CCCC1	11	0	0	8	13	15	0	8	10	11	0	0	0
N#CCSc1nc(NN)c2c(c1C#N)CCCC2	0	10	0	0	0	0	0	0	0	10	8	0	0
Cc1cc(C)n(-c2nc(SCC#N)c(C#N)c3c2CCCC3)n1	0	10	8	10	8	0	0	0	0	12	8	8	0
CCOC(=O)CSc1nc(NN)c2c(c1C#N)CCCC2	0	0	8	0	0	0	0	0	0	0	8	0	0
CCOC(=O)CSc1nc(-n2nc(C)cc2C)c2c(c1C#N)CCCC2	0	10	0	10	0	0	0	0	10	0	7	0	0
N#Cc1c(SCC(N)=O)nc(NN)c2c1CCCC2	0	8	0	10	0	0	0	0	11	0	0	10	0
Cc1cc(C)n(-c2nc(SCC(N)=O)c(C#N)c3c2CCCC3)n1	0	0	0	0	8	0	0	0	0	0	10	0	0
CC(=O)CSc1nc(NN)c2c(c1C#N)CCCC2	0	8	11	12	0	0	0	0	12	11	0	0	20
CC(=O)CSc1nc(-n2nc(C)cc2C)c2c(c1C#N)CCCC2	0	8	0	8	0	0	0	0	13	10	0	10	17
O=C(N[C@H](CO)[C@H](O)c1ccc([N+](=O)[O-])cc1)C(Cl)Cl [CHLORAMPHENICOL]	18	40	30	–	–	–	17	–	34	–	20	–	–
Clc1ccccc1C(c1ccccc1)(c1ccccc1)n1ccnc1 [CLOTRIMAZOLE]	–	–	–	26	25	26	–	27	–	27	–	25	40

— ChEMBL document CHEMBL1667754, “Synthesis and biological activity of pyrazolothienotetrahydroisoquinoline and [1,2,4]triazolo[3,4-a]thienotetrahydroisoquinoline derivatives” (2011)
